Source: ChEMBL document CHEMBL5712092, “NeuroD1 Dictates Tumor Cell Differentiation in Medulloblastoma” (Cell Rep, 2020)
The source made the active and inactive calls. The calls are words filed in the database; no cut-off is given here.

Assays:
[1] = system: Medulloblastoma cell; test: Antiproliferative activity in human medulloblastoma cell assessed as decrease in BrdU+ cells at 1 uM after 48 hrs by immunocytochemistry analysis relative to vehicle control; type: functional, cell-based
Procedure, shortened: (§1)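 Cultured MB cells were exposed to inhibitor at 1 μM for 48 h, with DMSO as the vehicle control. Cells were pulsed with BrdU for 2 h, then immunostained for BrdU (proliferation) or p27/Kip1 (differentiation), with DAPI nuclear counterstain. Read-out was the percentage of positive cells.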

[2] = system: Medulloblastoma cell; test: Induction of cell differentiation activity in human medulloblastoma cell assessed as increase in p27/Kip1+ cells at 1 uM after 48 hrs by immunocytochemistry analysis; type: functional, cell-based; procedure, shortened: as §1
[3] = system: Medulloblastoma cell; test: Upregulation in NeuroD1 protein expression in human medulloblastoma cell by Western blot analysis; type: functional, cell-based
[4] = system: Medulloblastoma cell; test: Antiproliferative activity in Ptch1-deficient mouse medulloblastoma cell after 48 hrs by CCK-8 assay; type: functional, cell-based
Procedure, shortened: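 MB cells from tumors of 30-week-old Ptch1+/− mice, dissociated by papain digestion and purified on a 35%/65% Percoll gradient. Cells were treated with a range of inhibitor concentrations for 48 h and viability was read by CCK8 assay. IC50 was taken as the concentration giving 50% inhibition of viability.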

[5] = system: Cerebellar granule neurone; test: Antiproliferative activity in wild-type mouse SmoA1-expressing cerebellar granule neurone cells at P7 at 2 uM for 48h by immunocytochemistry analysis; type: functional, cell-based
Procedure, shortened: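 Cerebellar granule neuron precursors from wild-type pups were infected with SmoA1-GFP lentivirus. 48 h after infection they were treated with inhibitor at 2 μM for 48 h, with DMSO as control. Proliferation was scored as the percentage of EdU+ cells among infected cells by immunostaining.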

[6] = system: Medulloblastoma cell; test: Antitumor activity in human medulloblastoma cells xenografted in CB17/SCID mouse at 100 mg/kg po, administered once a day; type: functional, organism-based
[7] = system: Medulloblastoma cell; test: Antitumor activity in human medulloblastoma cells xenografted in CB17/SCID mouse at 50 mg/kg po, administered once a day; type: functional, organism-based
[8] = Toxicity in CB17/SCID mouse xenografted with human medulloblastoma cells asessed as body weight loss at 100 mg/kg po, administered once a day; type: organism-based; details: in vivo
[9] = Toxicity in CB17/SCID mouse xenografted with human medulloblastoma cells asessed as body weight loss at 50 mg/kg po, administered once a day; type: organism-based; details: in vivo
[10] = system: Medulloblastoma cell; test: Antitumor activity in human medulloblastoma cells xenografted in CB17/SCID mouse assessed as decrease in Ki67+ cells at 100 mg/kg po, administered once a day by immunocytochemistry analysis; type: functional, organism-based
[11] = system: Medulloblastoma cell; test: Antitumor activity in human medulloblastoma cells xenografted in CB17/SCID mouse assessed as decrease in Ki67+ cells at 50 mg/kg po, administered once a day by immunocytochemistry analysis; type: functional, organism-based
[12] = system: Medulloblastoma cell; test: Induction of cell differentiation activity in human medulloblastoma cells xenografted in CB17/SCID mouse assessed as increase in NeuN expression at 100 mg/kg po, administered once a day by immunocytochemistry analysis; type: functional, organism-based
[13] = system: Medulloblastoma cell; test: Induction of cell differentiation activity in human medulloblastoma cells xenografted in CB17/SCID mouse assessed as increase in NeuN expression at 50 mg/kg po, administered once a day by immunocytochemistry analysis; type: functional, organism-based
[14] = system: Medulloblastoma cell; test: Increase of apoptosis in human medulloblastoma cells xenografted in CB17/SCID mouse assessed as cleaved caspase-3 expression at 100 mg/kg po, administered once a day by immunocytochemistry analysis; type: functional, organism-based
[15] = system: Medulloblastoma cell; test: Increase of apoptosis in human medulloblastoma cells xenografted in CB17/SCID mouse assessed as cleaved caspase-3 expression at 50 mg/kg po, administered once a day by immunocytochemistry analysis; type: functional, organism-based
[16] = system: Medulloblastoma cell; test: Antitumor activity in human medulloblastoma cells xenografted in CB17/SCID mouse assessed as increase in NeuroD1 expression at 100 mg/kg po, administered once a day by Western blot analysis; type: functional, organism-based
[17] = system: Mus musculus; test: Antitumor activity in human medulloblastoma cells xenografted in CB17/SCID mouse assessed as increase in NeuroD1 expression at 50 mg/kg po, administered once a day by Western blot analysis; type: functional, organism-based

Question: Which Activity [1] does the source give for CCN(c1cc(-c2ccc(CN3CCOCC3)cc2)cc(C(=O)NCc2c(C)cc(C)[nH]c2=O)c1C)C1CCOCC1 [TAZEMETOSTAT] here?
Answer: Active

Question: What about the Activity [2] of the same compound?
Answer: Active

Question: And the Activity [3]?
Answer: Active

Question: What about the IC50 [4] of the same compound?
Answer: 8.74 µM

Question: What about the Activity [5] of the same compound?
Answer: Active

Question: What about the Activity [6] of the same compound?
Answer: Active

Question: And the Activity [7]?
Answer: Active

Question: And the Activity [8]?
Answer: Non-Toxic

Question: What about the Activity [9] of the same compound?
Answer: Non-Toxic

Question: What about the Activity [10] of the same compound?
Answer: Active

Question: And the Activity [11]?
Answer: Active

Question: What about the Activity [12] of the same compound?
Answer: Active

Question: What about the Activity [13] of the same compound?
Answer: Active

Question: What about the Activity [14] of the same compound?
Answer: Active

Question: What about the Activity [15] of the same compound?
Answer: Active

Question: What about the Activity [16] of the same compound?
Answer: Active

Question: And the Activity [17]?
Answer: Active

Question: What does the source list for CC[C@H](C)n1cc(C)c2c(C(=O)NCc3c(C)cc(C)[nH]c3=O)cc(-c3ccc(N4CCNCC4)nc3)cc21 [GSK2816126]?
Answer: Activity [1]: Active; Activity [2]: Active; Activity [3]: Active; IC50 [4]: 4.64 µM; Activity [5]: Active; Activity [6]: Active; Activity [7]: Active; Activity [8]: Non-Toxic; Activity [9]: Non-Toxic; Activity [10]: Active; Activity [11]: Active; Activity [12]: Active; Activity [13]: Active; Activity [14]: Active; Activity [15]: Active; Activity [16]: Active; Activity [17]: Active

Question: What does the source list for CCCc1cc(C)[nH]c(=O)c1CNC(=O)c1cc(-c2ccc(N3CCN(C(C)C)CC3)nc2)cc2c1cnn2C(C)C?
Answer: Activity [1]: Active; Activity [2]: Active; Activity [3]: Active; IC50 [4]: 2.08 µM; Activity [5]: Active; Activity [6]: Active; Activity [7]: Active; Activity [8]: Non-Toxic; Activity [9]: Non-Toxic; Activity [10]: Active; Activity [11]: Active; Activity [12]: Active; Activity [13]: Active; Activity [14]: Active; Activity [15]: Active; Activity [16]: Active; Activity [17]: Active
